# Results: ChEMBL document CHEMBL1649147, “Antistaphylococcal activity of dihydrophthalazine antifolates, a family of novel antibacterial drugs” (2009)
# Columns and labels:
# [1] = tested on: Staphylococcus epidermidis; test: Antibacterial activity against coagulase-negative Staphylococcus epidermidis 225 by agar dilution method; type: functional
# Procedure, shortened: (§1)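 MICs by agar dilution on Mueller-Hinton agar following CLSI guidelines. S. aureus ATCC 29213 and E. faecalis ATCC 29212 were run as quality controls with each set, and test-strain MICs were kept only if control MICs fell within acceptable ranges.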
# Staphylococcus aureus [2] = test: Antibacterial activity against Staphylococcus aureus 145 after 10 passages in MHB without antibiotic by agar dilution method; type: functional
# Procedure, shortened: (§2)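 After drug-selective serial passage, selected clones were passaged 10 times in antibiotic-free MHB. MICs were then redetermined, and the change is expressed as log2 dilution steps.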
# [3] = tested on: Staphylococcus epidermidis; test: Antibacterial activity against coagulase-negative Staphylococcus epidermidis 057 assessed as change in MIC by agar dilution method after serial passages in the absence of antibiotic relative to control; type: functional; procedure, shortened: as §2
# Staphylococcus aureus [4] = test: Antibacterial activity against vancomycin-resistant Staphylococcus aureus VRS1 after 10 passages in MHB without antibiotic by agar dilution method; type: functional
# Procedure, shortened: (§3)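 Clones from the end of drug passage were transferred 10 times in MHB without antibiotic, then retested by agar dilution. MIC change is expressed as log2 dilution steps.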
# Staphylococcus aureus [5] = test: Antibacterial activity against vancomycin-resistant Staphylococcus aureus VRS1 assessed as change in MIC by agar dilution method after serial passages in the absence of antibiotic relative to control; type: functional; procedure, shortened: as §3
# [6] = tested on: Staphylococcus epidermidis; test: Antibacterial activity against methicillin-susceptible coagulase-negative Staphylococcus epidermidis 051 by broth macrodilution method; type: functional
# [7] = tested on: Staphylococcus epidermidis; test: Antibacterial activity against methicillin-resistant coagulase-negative Staphylococcus epidermidis 074 by broth macrodilution method; type: functional
# Staphylococcus aureus [8] = test: Antibacterial activity against Staphylococcus aureus 145
# [9] = tested on: Staphylococcus epidermidis; test: Antibacterial activity against methicillin-susceptible coagulase-negative Staphylococcus epidermidis 057 by broth macrodilution method; type: functional
# Staphylococcus aureus [10] = test: Antibacterial activity against Staphylococcus aureus ATCC 29213 assessed as change in MIC by agar odilution method after serial passages in presence of antibiotic relative to control; type: functional, ATCC29213
# Procedure, shortened: (§4)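 Serial passage under drug. Inoculum was ~1 × 10^6 CFU/ml from overnight MHA growth, in 1 ml MHB at 35°C for 24 h. Drug ranged from 4 log2 steps above to 3 log2 steps below the MIC. […] MIC change is given as log2 steps.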
# Staphylococcus aureus [11] = test: Antibacterial activity against Staphylococcus aureus 145 assessed as change in MIC by agar dilution method after serial passages in the absence of antibiotic relative to control; type: functional; procedure, shortened: as §2
# [12] = tested on: coagulase-negative staphylococci; test: Antibacterial activity against methicillin-susceptible coagulase-negative staphylococci by agar dilution method
# [13] = tested on: Staphylococcus epidermidis; test: Antibacterial activity against coagulase-negative Staphylococcus epidermidis 345 assessed as change in MIC by agar dilution method after serial passages in presence of antibiotic relative to control; type: functional; procedure, shortened: as §4
# [14] = tested on: Staphylococcus epidermidis; test: Antibacterial activity against coagulase-negative Staphylococcus epidermidis 057 by agar dilution method; type: functional
# Procedure, shortened: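 Agar dilution MIC determined on Mueller-Hinton agar following CLSI guidelines. S. aureus ATCC 29213 and Enterococcus faecalis ATCC 29212 were run as quality controls with each set, and test MICs were accepted only when the control MICs fell within acceptable ranges. Test organism was a coagulase-negative S. epidermidis strain.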
# [15] = tested on: Staphylococcus epidermidis; test: Antibacterial activity against methicillin-resistant coagulase-negative Staphylococcus epidermidis 197 after 50 passages by agar dilution method; type: functional
# Procedure, shortened: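 Daily serial passage for up to 50 days at 35°C for 24 h in 1 ml MHB. Each transfer used 10 µl from the tube nearest the MIC (1–2 dilutions below) with the same turbidity as the drug-free control. MICs were measured by agar dilution, with changes given as log2 steps.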
# Staphylococcus aureus [16] = test: Antibacterial activity against methicillin-susceptible Staphylococcus aureus by agar dilution method; type: functional
# Procedure, shortened: (§5)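 Agar dilution on Mueller-Hinton agar per CLSI guidelines. S. aureus ATCC 29213 and E. faecalis ATCC 29212 were run with each set, and test MICs were accepted only when the control strains fell within acceptable ranges.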
# [17] = tested on: Staphylococcus epidermidis; test: Antibacterial activity against methicillin-resistant coagulase-negative Staphylococcus epidermidis 345 by broth macrodilution method; type: functional
# [18] = tested on: coagulase-negative staphylococci; test: Antibacterial activity against Tmp-resistant coagulase-negative staphylococci by agar dilution method
# Staphylococcus aureus [19] = test: Antibacterial activity against methicillin-susceptible Staphylococcus aureus 505 by broth macrodilution method; type: functional
# [20] = tested on: coagulase-negative staphylococci; test: Antibacterial activity against methicillin-resistant coagulase-negative staphylococci by agar dilution method
# Staphylococcus aureus [21] = test: Antibacterial activity against methicillin-resistant Staphylococcus aureus 145 by broth macrodilution method; type: functional
# [22] = tested on: coagulase-negative staphylococci; test: Antibacterial activity against Tmp-susceptible coagulase-negative staphylococci by agar dilution method
# [23] = tested on: Staphylococcus epidermidis; test: Antibacterial activity against methicillin-resistant coagulase-negative Staphylococcus epidermidis 225 by broth macrodilution method; type: functional
# [24] = tested on: Staphylococcus epidermidis; test: Antibacterial activity against coagulase-negative Staphylococcus epidermidis 051 after 10 passages in MBH without antibiotic by agar dilution method; type: functional; procedure, shortened: as §2
# [25] = tested on: Staphylococcus epidermidis; test: Antibacterial activity against methicillin-resistant, Linezolid non-susceptible coagulase-negative Staphylococcus epidermidis 345 by agar dilution method; type: functional
# [26] = tested on: Staphylococcus epidermidis; test: Antibacterial activity against coagulase-negative Staphylococcus epidermidis 057 after 10 passages in MBH without antibiotic by agar dilution method; type: functional; procedure, shortened: as §2
# [27] = tested on: Staphylococcus epidermidis; test: Antibacterial activity against coagulase-negative Staphylococcus epidermidis 225 assessed as change in MIC by agar dilution method after serial passages in presence of antibiotic relative to control; type: functional; procedure, shortened: as §4
# Staphylococcus aureus [28] = test: Antibacterial activity against methicillin-susceptible, vancomycin-intermediate Staphylococcus aureus 505 by broth macrodilution method; type: functional
# Staphylococcus aureus [29] = test: Antibacterial activity against methicillin-susceptible, vancomycin-intermediate Staphylococcus aureus 505 after 50 passages by agar dilution method; type: functional
# Procedure, shortened: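 Daily serial passage for up to 50 days at 35°C for 24 h in 1 ml MHB. […] Each transfer used 10 µl from the tube nearest the MIC (1–2 dilutions below) with the same turbidity as the drug-free control. […] MICs were measured by agar dilution, with changes given as log2 steps.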
# Staphylococcus aureus [30] = test: Antibacterial activity against methicillin-resistant Staphylococcus aureus 507 by broth macrodilution method; type: functional
# Staphylococcus aureus [31] = test: Antibacterial activity against Staphylococcus aureus 145 assessed as change in MIC by agar dilution method after serial passages in presence of antibiotic relative to control; type: functional; procedure, shortened: as §4
# [32] = tested on: Staphylococcus epidermidis; test: Antibacterial activity against methicillin-resistant, vancomycin-intermediate coagulase-negative Staphylococcus epidermidis 225 by agar dilution method; type: functional; procedure, shortened: as §5
# [33] = tested on: Staphylococcus epidermidis; test: Antibacterial activity against coagulase-negative Staphylococcus epidermidis 051 by agar dilution method; type: functional; procedure, shortened: as §1
# [34] = tested on: Staphylococcus epidermidis; test: Antibacterial activity against coagulase-negative Staphylococcus epidermidis 197 assessed as change in MIC by agar dilution method after serial passages in presence of antibiotic relative to control; type: functional; procedure, shortened: as §4
# Staphylococcus aureus [35] = test: Antibacterial activity against methicillin-resistant Staphylococcus aureus ATCC 43300 by broth macrodilution method; type: functional; conditions: ATCC43300
# [36] = tested on: Staphylococcus epidermidis; test: Antibacterial activity against coagulase-negative Staphylococcus epidermidis 225 assessed as change in MIC by agar dilution method after serial passages in the absence of antibiotic relative to control; type: functional; procedure, shortened: as §2
smiles,measurement,setting,value
COc1ncc(C2c3ccccc3C=NN2C(=O)/C=C/c2cc(Cc3cnc(N)nc3N)cc(OC)c2OC)cn1 (stereo not given),MIC,[1],0.25 mg/L
same,MIC,Staphylococcus aureus [2],16 mg/L
same,fold change (FC),[3],0
same,MIC,Staphylococcus aureus [4],128 mg/L
same,fold change (FC),Staphylococcus aureus [5],-1
same,MIC,[6],0.125 mg/L
same,MIC,[7],0.06 mg/L
same,MIC,Staphylococcus aureus [8],0.5 mg/L
same,MIC,[9],8 mg/L
same,fold change (FC),Staphylococcus aureus [10],8
same,fold change (FC),Staphylococcus aureus [11],-4
same,MIC90,[12],0.06 mg/L
same,fold change (FC),[13],7
same,MIC,[14],8 mg/L
same,MIC,[15],1 mg/L
same,MIC50,Staphylococcus aureus [16],0.03 mg/L
same,MIC90,Staphylococcus aureus [16],0.25 mg/L
same,MIC,[17],0.06 mg/L
same,MIC50,[18],0.125 mg/L
same,MIC90,[18],0.5 mg/L
same,MIC,Staphylococcus aureus [19],0.03 mg/L
same,MIC50,[20],0.06 mg/L
same,MIC90,[20],0.5 mg/L
same,MIC,Staphylococcus aureus [21],0.25 mg/L
same,MIC50,[22],0.016 mg/L
same,MIC90,[22],0.03 mg/L
same,MIC,[23],0.25 mg/L
same,MIC,[24],16 mg/L
same,MIC,[25],0.125 mg/L
same,MIC,[26],128 mg/L
same,fold change (FC),[27],9
same,MIC,Staphylococcus aureus [28],0.016 mg/L
same,MIC,Staphylococcus aureus [29],1 mg/L
same,MIC,Staphylococcus aureus [30],0.06 mg/L
same,fold change (FC),Staphylococcus aureus [31],9
same,MIC,[32],0.25 mg/L
same,MIC,[33],0.25 mg/L
same,fold change (FC),[34],5
same,MIC,Staphylococcus aureus [35],0.03 mg/L
same,fold change (FC),[36],-4
